DDE Tn6 FP inh = disrupts Tn6 cyclic peptide binding to fibrin D-Dimer-E complex; 0.21% of 370,000 active; AID 720509; inhibition, % at 8.3 µM; Fibrin DD(E) TRITC-Tn6 fluorescence polarization displacement;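 active means inhibition above a per-campaign cutoff: mean of compounds within control limits plus 3 SD, cut at about 15% in these data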
MT1-MMP act inh = MT1-MMP (human) activation inhibition; HT1080 RFP-PRO-GFP cells, GFP/RFP ratio fluorescence, overnight; percent of plate control window, DMSO zero; GFP/RFP ratio change, % at 20 µM; 0.061% of 360,000 active;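 active means GFP/RFP ratio change of at least 30% with cell ATP level not reduced by more than half and red fluorescence within 50% of control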
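Compound: 20 µM single dose, 1% DMSO / System: HT1080 RFP-PRO-GFP cells / Controls: DMSO and RFP-L50D-GFP cell wells / Read-out basis: GFP/RFP fluorescence ratio / Schedule: overnight compound exposure at 37 °C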
DDE Tn7 FP inh = disrupts Tn7 cyclic peptide binding to fibrin D-Dimer-E complex | P02675 | FP displacement of FITC-Tn7 peptide from fibrin DD(E); 0% = median of compound wells per plate | inhibition, % at 8.3 µM | 0.13% of 370,000 active | AID 720508;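 active means inhibition above the mean of compounds falling within the control limits plus 3 SD of them, cut at about 14% in these data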
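Measure: % inhibition scaled between sample-field median and high-control FP; Test system: human fibrin DD(E); Quantity: 2 µM final DD(E) protein; Doses: one dose, 8.3 µM nominal; Schedule: compound with protein 10 min, then 3 h after probe, room temperature; Detection: fluorescence polarization; Medium: Tris buffer with calcium and detergent, pH 7.8.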
ADAM17 inh = ADAM17 inhibition, QFRET primary screen. 0.83% of 370,000 active. P78536. AID 720648. recombinant ADAM17, EDANS/DABCYL FRET peptide cleavage. inhibition, % at 6.95 µM;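 active means inhibition above the mean of compounds lying between control limits plus 3 SD, set per campaign, cut at about 8.5% in these data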
ADAM10 inh = inhibitors of human ADAM10 | O14672 | recombinant ADAM10, EDANS/DABCYL FRET peptide cleavage, 3 h | inhibition, % at 7 µM | 0.62% of 370,000 active | AID 720582;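 active means inhibition above a per-campaign cutoff equal to the mean of compounds falling between control-based bounds plus 3 SD, cut at about 20% in these data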
Target sequence (O14672 214-748 limits assumed): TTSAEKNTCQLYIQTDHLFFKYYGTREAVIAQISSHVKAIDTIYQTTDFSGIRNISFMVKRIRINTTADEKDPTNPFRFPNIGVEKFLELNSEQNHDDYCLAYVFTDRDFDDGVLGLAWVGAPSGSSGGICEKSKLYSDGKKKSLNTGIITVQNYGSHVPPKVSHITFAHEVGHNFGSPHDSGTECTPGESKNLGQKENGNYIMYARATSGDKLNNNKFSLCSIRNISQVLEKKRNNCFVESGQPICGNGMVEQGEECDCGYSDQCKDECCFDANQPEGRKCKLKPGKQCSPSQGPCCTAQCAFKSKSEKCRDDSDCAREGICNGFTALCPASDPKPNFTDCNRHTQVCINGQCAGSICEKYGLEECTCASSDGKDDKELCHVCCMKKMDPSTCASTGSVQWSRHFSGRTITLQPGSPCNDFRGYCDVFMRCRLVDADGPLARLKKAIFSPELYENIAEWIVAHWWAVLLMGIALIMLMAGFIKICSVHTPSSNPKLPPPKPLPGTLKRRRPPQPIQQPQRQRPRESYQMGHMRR
DDE Tn7 confirm = confirmation of inhibitors of Tn7 binding to human fibrin DD(E) | inhibition, % at 8.3 µM | 5% of 460 active | FP displacement of TRITC-Tn7 peptide from DD(E); 0% set at plate's compound-well median | shares compounds with DDE Tn7 FP inh | AID 720628;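 active means inhibition above the campaign cutoff, the mean of compounds within control limits plus 3 SD, cut at about 14% in these data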;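 further: displacers lower polarization since freed probe rises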
Tn7 DDE ctr = counter-screen for inhibitors of Tn7 peptide binding to fibrin DD(E); TRITC-Tn7 probe displacement, fluorescence polarization; 3% of 460 active; inhibition, % at 8.3 µM; shares compounds with DDE Tn7 FP inh;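 active means inhibition above the cutoff, the mean of compounds lying between the control bounds plus 3 SD of those compounds, cut at about 17% in these data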
Hits are given with their value; n = inactive; x = no result shown. Shown are actives, neighbours in structure and some others; about 1.6% of the full set was active somewhere.

SMILES	DDE Tn6 FP inh	MT1-MMP act inh	DDE Tn7 FP inh	ADAM17 inh	ADAM10 inh	DDE Tn7 confirm	Tn7 DDE ctr
O=C(c1ccccc1)c1ccc2c(c1)OCCOCCOCCOCCO2	n	n	14	n	n	n	n
CCc1ccc(-n2cc(-c3ccc([N+](=O)[O-])cc3)[nH]c2=S)cc1	n	n	n	n	n	x	x
CCOC(=O)C1CCN(c2ncnc3c2[nH]c2cccc(OC)c23)CC1	n	n	n	n	n	x	x
CCNC(=O)N(C)[C@H]1C[C@H]2c3[nH]c4c(-c5ccc6c(c5)OCO6)cccc4c3CCN2C(=O)[C@H]1[C@H](C)O	n	x	n	n	n	x	x
Cc1ccc(NC(=S)NCc2ccc(Cl)cc2)c(OC(F)F)c1	n	n	14	n	n	n	n
CCN(c1ccccc1)S(=O)(=O)c1ccc(Cl)c(NC(=O)COC(=O)C2CC2C)c1 (configuration not stated)	n	n	n	n	n	x	x
O=[N+]([O-])c1cc(C(F)(F)F)ccc1Oc1cccnc1[N+](=O)[O-]	n	n	n	n	n	x	x
O=C1C=C(c2cccc(Cl)c2)C[C@@H](c2ccc(Cl)cc2)C1	n	n	n	n	n	x	x
O=C(CSc1nc2ccccc2nc1N1CCCCC1)N1CCN(S(=O)(=O)c2ccccc2)CC1	n	x	n	n	n	x	x
CN(C)S(=O)(=O)c1cccc(NC(=O)C2CCN(S(=O)(=O)c3cccs3)CC2)c1	n	n	14	n	n	n	n
CNCCC1Sc2ccccc2Oc2ccccc21 (configuration not stated)	n	n	14	n	n	n	n
CCc1nc2ccc(C(=O)NCCc3ccc(OC)c(OC)c3)cc2nc1CC	n	n	n	n	n	x	x
CCC(CC)C(=O)c1c[nH]c(C(=O)NCc2ccccc2)c1	n	n	14	n	n	n	n
COC(=O)[C@]12C[C@H](CC(=O)NCc3ccc(C)o3)C(=O)N(CCC3=CCCCC3)C1=C[C@H](COCc1ccccc1)O[C@@H]2C	n	x	n	n	n	x	x
CCC(C)[C@H](NC(=O)N1CCC(C)CC1)C(=O)O (some centres not stated)	n	n	14	n	n	n	n
C[C@@]12C(=O)N(Cc3ccc(F)cc3)CC(=O)N1[C@H]1c3cc(Cl)ccc3OC[C@@H]1[C@@H]2c1ccccc1	n	n	n	n	n	x	x
CCc1ccc(CNC(=O)c2cc3c(C)nc4ccccc4c3o2)cc1	n	n	14	n	n	n	n
O=C1c2cccc(OCC(=O)N3CCCc4ccccc43)c2CCN1Cc1ccccc1	n	n	n	n	n	x	x
CCCCCN1CCCCC(NC(=O)c2cccc(F)c2)C1=O (configuration not stated)	n	x	n	n	n	x	x
C#CCNC(=O)C[C@@H]1C(=O)N(CCc2ccc(Cl)cc2)/C2=C/CCCCC[C@@]21C(=O)OCC	n	x	n	n	n	x	x
COC(=O)C12C=C3CC(c4ccc(C)s4)=C3C(=O)N1Cc1[nH]c3ccccc3c1C2 (configuration not stated)	n	x	n	n	n	x	x
C#CCn1cc(/C=N/NC(=O)COc2cccc3cccnc23)c2ccccc21	n	n	14	n	n	n	n
Cc1ccc(C(C(=O)NCC2CCCO2)N(Cc2ccccc2F)C(=O)Cn2nnc(-c3cccs3)n2)cc1 (configuration not stated)	n	n	19	n	n	n	n
CCOc1ccc(CCNC(=O)CN2C(=O)c3cccnc3Oc3ccc(C)cc32)cc1OCC	n	n	n	n	n	x	x
COc1ccccc1CNC(=O)C1=C(C)C(=O)OC12CCC(C)CC2 (configuration not stated)	n	n	n	n	n	x	x
SMILES	DDE Tn6 FP inh	MT1-MMP act inh	DDE Tn7 FP inh	ADAM17 inh	ADAM10 inh	DDE Tn7 confirm	Tn7 DDE ctr
CCC(C)c1ccc(NC(=O)CSc2nnc(-c3cccc(C)c3)n2C)cc1 (configuration not stated)	n	x	n	n	n	x	x
COc1ccc(NC(=O)COC(=O)CC2Sc3ccccc3NC2=O)cc1 (configuration not stated)	n	n	15	n	n	n	n
COc1cc(C2c3cc4c(cc3OC(NCc3ccccc3)C2C)OCO4)cc(OC)c1OC (configuration not stated)	n	n	14	n	n	n	n
COc1ccccc1NC(=O)CSc1nnc(COc2ccccc2OC)n1C	n	n	14	n	n	n	n
COc1cc(-c2coc3c(C(=O)NCc4ccccc4)cccc23)ccc1O	n	n	n	n	n	x	x
CCOC(=O)[C@@]12CN(C(=O)OC(C)(C)C)CC=C1N(Cc1ccc(OC)cc1)C(=O)[C@H]2CC(=O)NCC1CCCCC1	n	x	n	n	n	x	x
CCOC(=O)C1(Cc2cccc(F)c2)CCN(Cc2ccon2)CC1	n	n	14	n	n	n	n
O=c1[nH]c(-[n+]2ccccc2)c(/C=N/NC([S-])=Nc2ccccc2)s1	n	n	15	n	n	n	n
COc1ccccc1N(CC(=O)NCCSCc1ccccc1)S(C)(=O)=O	n	n	14	n	n	n	n
CC(C)C[C@H](NC(=O)c1nc[nH]c1C(=O)N[C@@H](CCCCNC(=O)OC(C)(C)C)C(=O)OC(C)(C)C)C(=O)OCc1ccccc1	n	n	n	n	n	x	x
CCC[C@H]1[C@@H](NC(=O)C(c2ccccc2)c2ccccc2)CC[C@@]23CCCN2C(=O)CCC[C@@H]13	n	x	n	n	n	x	x
COc1cccc(C#Cc2ccc3c(c2)O[C@H](CN(C)C)[C@@H](C)CN([C@@H](C)CO)S3(=O)=O)c1	n	n	n	n	n	x	x
COc1ccc(CN2CCN(Cc3ccco3)CC2)c(OC)c1	n	n	14	n	n	n	n
CC(=N\NC(=O)c1ccc([N+](=O)[O-])cc1)/C(=N/O)C(=O)Nc1ccccc1	n	n	16	n	n	n	n
O=C1CN(C(=O)c2ccc3nc(Cc4cccc(Cl)c4)oc3c2)CCN1	n	n	14	n	n	n	n
CC(CC(=O)c1cccs1)CC(=O)c1cccs1	n	n	n	n	n	x	x
Cc1ccc(OCCC(=O)OCC(=O)N2CCN(S(=O)(=O)c3ccc(Cl)cc3)CC2)cc1	n	n	15	n	n	n	n
CCc1nc2ccc(C(=O)NCCc3ccccc3OC)cc2nc1CC	n	n	14	n	n	n	n
O=C(COc1ccc(Oc2ccccc2)cc1)NCc1cn2ccccc2n1	n	n	16	n	n	n	n
Cc1cccc(C)c1NC(=O)CNCC(=O)Nc1c(C)cccc1C	n	n	n	n	n	x	x
O=C(O)c1cc(=O)c2c(Cl)cc(Cl)cc2[nH]1	n	n	n	n	n	x	x
COc1ccc(OC)c(S(=O)(=O)Nc2ccc(CC(=O)O)cc2)c1	n	n	17	n	n	n	n
